ChEMBL document CHEMBL1142266, “Structure-based virtual screening for the discovery of natural inhibitors for human rhinovirus coat protein” (J Med Chem, 2008)
≈ marks a conversion by molar mass, not a printed value. Calls of active or inactive are those of the source. No cut-off for these calls is given here.

Experiments:
[1] = Selectivity index, ratio of CC50 for HeLa cells to IC50 for HRV2 in HeLa cells; format: functional, Homo sapiens
[2] = system: Human rhinovirus 1A; test: Antiviral activity against HRV1A in HeLa cells; format: functional, organism-based
Procedure, shortened: (§1)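 Cytopathic-effect inhibition assays in HeLa cells infected with pleconaril-sensitive HRV-1A, -2, -14 or -16. Dose-dependent inhibition of virus-induced CPE was measured, and the 50% inhibitory concentration (IC50) was derived.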

[3] = Cytotoxicity against human HeLa cells after 72 hrs; format: cell-based
[4] = system: rhinovirus A16; test: Antiviral activity against HRV16 in HeLa cells; format: functional, organism-based; procedure, shortened: as §1
[5] = system: rhinovirus B14; test: Antiviral activity against HRV14 in HeLa cells; format: functional, organism-based; procedure, shortened: as §1
[6] = system: rhinovirus A2; test: Antiviral activity against HRV2 in HeLa cells; format: functional, organism-based; details: Rhinovirus A; procedure, shortened: as §1
[7] = system: rhinovirus A2; test: Inactivation of HRV2 assessed as reduction in plaque at 2.5 ug/ml after 1 hr; format: functional, organism-based
Procedure, shortened: (§2)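 Direct-inactivation test using a modified plaque-reduction format. HRV-2 was incubated with or without compound at 37 °C for 1 h, and the suspensions were then diluted 100-fold. Residual virus titer was determined by plaque assay on HeLa cells, with pleconaril run as positive control.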

[8] = system: rhinovirus A2; test: Inhibition of HRV2 absorption on HeLa cells assessed as reduction in plaques at 2.5 ug/ml after 2 hrs; format: functional; details: Rhinovirus A
[9] = system: rhinovirus A2; test: Inactivation of HRV2 assessed as reduction in plaque at 0.25 ug/ml after 1 hr; format: functional; set-up: scale not given: the % may be the effect or the level left; procedure, shortened: as §2
[10] = system: rhinovirus A2; test: Inhibition of HRV2 replication cycle progression; format: functional, organism-based; details: Rhinovirus A
[11] = system: rhinovirus A16; test: Inhibition of HRV16 replication cycle progression; format: functional, organism-based; details: Rhinovirus A
[12] = system: rhinovirus A2; test: Inhibition of HRV2 absorption on HeLa cells assessed as reduction in plaques at 0.25 ug/ml after 2 hrs; format: functional; details: Rhinovirus A
[13] = Selectivity for HRV2 over HRV16; format: functional

| SMILES | Ratio CC50/IC50 [1] | Activity [2] | CC50 at 72 h [3] [µg/mL] | Activity [4] | Activity [5] | IC50 [6] [µg/mL] | Activity [7] | inhibition at 2.5 µg/mL [8] [%] | IC50 [2] [µg/mL] | Activity [9] [%] | EC50 [10] [nM] | IC50 ([4]; Rhinovirus A) [µg/mL] | EC50 [11] [nM] | IC50 ([5]; Rhinovirus B) [µg/mL] | inhibition at 0.25 µg/mL [12] [%] | Selectivity ratio [13] |
| --- | --- | --- | --- | --- | --- | --- | --- | --- | --- | --- | --- | --- | --- | --- | --- | --- |
| C=C1CC[C@@H](O)C(C)(C)C1CC/C(C)=C/COc1ccc2ccc(=O)oc2c1 (some centres not stated) [FARNESIFEROL B] | 8.2 | inactive | 8.2 (≈ 21.4 µM) | inactive | inactive | 1 (≈ 2.61 µM) | – | – | – | – | – | – | – | – | – | – |
| C/C(=C\COc1ccc2ccc(=O)oc2c1)CCC1C(C)(C)[C@H]2CC[C@]1(C)O2 (some centres not stated) [FARNESIFEROL] | 8.02 | inactive | 7.7 (≈ 20.1 µM) | inactive | inactive | 0.96 (≈ 2.51 µM) | inactive | 35.2 | – | – | – | – | – | – | – | – |
| CC(=O)O[C@H]1CC[C@]2(C)[C@H](CC[C@@](C)(O)[C@@H]2COc2ccc3ccc(=O)oc3c2)C1(C)C [KELLARIN] | <1 | inactive | 15.5 (≈ 35 µM) | inactive | inactive | > 15.5 | – | – | – | – | – | – | – | – | – | – |
| C[C@H]1CC=C2[C@H](CC[C@H](O)C2(C)C)[C@@]1(C)COc1ccc2ccc(=O)oc2c1 [MICROLOBIDENE] | <1 | inactive | 10 (≈ 26.1 µM) | inactive | inactive | > 10 | – | – | – | – | – | – | – | – | – | – |
| Cc1cc(CCCOc2c(C)cc(-c3noc(C(F)(F)F)n3)cc2C)on1 [PLECONARIL] | 1260 | – | 12.6 (≈ 33 µM) | – | – | 0.01 (≈ 0.0262 µM) | – | – | 0.02 (≈ 0.0524 µM) | 84.3 | 40 | 0.02 (≈ 0.0524 µM) | 570 | 0.02 (≈ 0.0524 µM) | 100 | 10 |
